The pKb is the Kb on a negative log10 scale, so that one unit is a factor of ten. Read a high pKb as a small Kb.

Bounds are passed on as bounds.

The results in this text go back to ChEMBL document CHEMBL1148546, “3-Arylpiperazinylethyl-1H-pyrrolo[2,3-d]pyrimidine-2,4(3H,7H)-dione derivatives as novel, high-affinity and selective alpha(1)-adrenoceptor ligands” (Bioorg Med Chem Lett, 2006).

The target of the first test is T1, Alpha-1D adrenergic receptor (Rattus norvegicus) (UniProt P23944).
T1 sequence (whole entry): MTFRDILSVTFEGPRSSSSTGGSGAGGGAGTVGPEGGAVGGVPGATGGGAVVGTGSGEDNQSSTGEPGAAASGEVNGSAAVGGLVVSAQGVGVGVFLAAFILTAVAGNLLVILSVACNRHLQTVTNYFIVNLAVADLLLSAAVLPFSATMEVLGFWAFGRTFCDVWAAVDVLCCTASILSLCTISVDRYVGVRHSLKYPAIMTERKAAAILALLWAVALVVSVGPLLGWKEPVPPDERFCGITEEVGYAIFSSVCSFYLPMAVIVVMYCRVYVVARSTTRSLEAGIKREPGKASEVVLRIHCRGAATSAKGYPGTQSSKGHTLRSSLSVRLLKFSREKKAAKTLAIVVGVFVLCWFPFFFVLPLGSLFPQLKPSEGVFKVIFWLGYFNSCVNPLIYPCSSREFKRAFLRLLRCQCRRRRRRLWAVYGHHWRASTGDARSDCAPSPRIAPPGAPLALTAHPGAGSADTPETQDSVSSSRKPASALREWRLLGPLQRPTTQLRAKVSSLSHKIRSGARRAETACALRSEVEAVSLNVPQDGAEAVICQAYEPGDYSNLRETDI
Put plainly: Antagonistic activity at ADRA1D in rat thoracic aorta. Format: functional, tissue-based. In short, it runs like this:
(§1)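 Antagonism in isolated rat tissues: prostatic vas deferens (α1A), spleen (α1B), thoracic aorta (α1D). Each compound tested at a single concentration, and each concentration was investigated at least four times. pKb was calculated by the van Rossum method. pA2 was derived from Arunlakshana–Schild plots. WB4101 was used as the standard.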
Turning to `Cc1ccc(-c2cc3c(=O)n(CCN4CCN(c5ccccc5Cl)CC4)c(=O)[nH]c3[nH]2)cc1`, the pKb stood at 7.78.
On to `O=c1[nH]c2[nH]c(-c3ccc(Cl)cc3)cc2c(=O)n1CCN1CCN(c2ccccc2Cl)CC1`, for which the pKb came out at 7.66.
The same measure, in the same setting: as for `COc1ccc(-c2cc3c(=O)n(CCN4CCN(c5ccccc5Cl)CC4)c(=O)[nH]c3[nH]2)cc1`, the figure is 7.69.
The compound `Cc1ccc(-c2cc3[nH]c(=O)n(CCN4CCN(c5ccccc5Cl)CC4)c(=O)c3[nH]2)cc1` yielded a pKb of 6.44.

The next test addresses T2, Alpha-1A adrenergic receptor (Rattus norvegicus) (UniProt P43140).
T2 sequence (whole entry): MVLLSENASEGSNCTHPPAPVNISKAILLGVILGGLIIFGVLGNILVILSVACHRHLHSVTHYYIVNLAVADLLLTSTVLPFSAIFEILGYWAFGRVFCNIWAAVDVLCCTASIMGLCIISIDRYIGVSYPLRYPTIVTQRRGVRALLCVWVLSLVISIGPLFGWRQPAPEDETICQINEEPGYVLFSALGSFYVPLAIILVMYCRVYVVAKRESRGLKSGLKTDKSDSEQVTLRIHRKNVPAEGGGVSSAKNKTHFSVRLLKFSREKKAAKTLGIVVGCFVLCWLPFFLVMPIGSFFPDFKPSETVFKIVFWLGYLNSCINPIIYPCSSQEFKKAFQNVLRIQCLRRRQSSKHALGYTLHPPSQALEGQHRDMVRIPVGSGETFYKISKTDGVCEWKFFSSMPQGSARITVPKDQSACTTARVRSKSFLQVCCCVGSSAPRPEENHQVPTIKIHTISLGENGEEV
Briefly: Antagonistic activity at ADRA1A in isolated rat prostatic vas deferens. Format: functional, tissue-based. The procedure, abridged: as §1
In turn, `Cc1ccc(-c2cc3c(=O)n(CCN4CCN(c5ccccc5Cl)CC4)c(=O)[nH]c3[nH]2)cc1` registered a pKb of 7.25.
`O=c1[nH]c2[nH]c(-c3ccc(Cl)cc3)cc2c(=O)n1CCN1CCN(c2ccccc2Cl)CC1` came in with a pKb of 6.41.
Turning to `COc1ccc(-c2cc3c(=O)n(CCN4CCN(c5ccccc5Cl)CC4)c(=O)[nH]c3[nH]2)cc1`, the pKb came out at 7.48.
In the case of `Cc1ccc(-c2cc3[nH]c(=O)n(CCN4CCN(c5ccccc5Cl)CC4)c(=O)c3[nH]2)cc1`, the pKb was found to be 6.72.

System in a further test: not listed separately
Briefly: Selectivity for dopamine D2 over adrenergic alpha-1 receptor. In short, it runs like this:
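Selectivity is the ratio of Ki at 5-HT1A, D1 or D2 to Ki at α1. Ki values are means (±SD) of three separate experiments.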
For the compound `Cc1ccc(-c2cc3c(=O)n(CCN4CCN(c5ccccc5Cl)CC4)c(=O)[nH]c3[nH]2)cc1`, the Ratio Ki came to 147.
With `O=c1[nH]c2[nH]c(-c3ccc(Cl)cc3)cc2c(=O)n1CCN1CCN(c2ccccc2Cl)CC1`, the Ratio Ki was 898.
Consider `COc1ccc(-c2cc3c(=O)n(CCN4CCN(c5ccccc5Cl)CC4)c(=O)[nH]c3[nH]2)cc1`, for which the Ratio Ki stood at 10.
The same measure, in the same setting: to `Cc1ccc(-c2cc3[nH]c(=O)n(CCN4CCN(c5ccccc5Cl)CC4)c(=O)c3[nH]2)cc1` belongs greater than 500.
